Rce1 inhib = yeast Rce1p protease inhibitors, primary screen, biochemical, fluorescence, cell-free homogeneous | CAAX prenyl protease 2 (Saccharomyces cerevisiae (strain ATCC 204508 / S288c)), Q03530 | yeast membranes, quenched prenylated peptide cleavage fluorescence | calls only | hit rate 0.27% among 290,000 | AID 2563, 2010;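 active = fall in fluorescence gain of 50% or more versus controls, with final raw signal at or below 3038400; inconclusive = same 50% fall but final raw signal above 3038400; inactive = fall in fluorescence gain under 50%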;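 note: plate controls were neutral control wells for no effect and wells lacking membranes for full effect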
Target sequence (Q03530 whole entry, looked up): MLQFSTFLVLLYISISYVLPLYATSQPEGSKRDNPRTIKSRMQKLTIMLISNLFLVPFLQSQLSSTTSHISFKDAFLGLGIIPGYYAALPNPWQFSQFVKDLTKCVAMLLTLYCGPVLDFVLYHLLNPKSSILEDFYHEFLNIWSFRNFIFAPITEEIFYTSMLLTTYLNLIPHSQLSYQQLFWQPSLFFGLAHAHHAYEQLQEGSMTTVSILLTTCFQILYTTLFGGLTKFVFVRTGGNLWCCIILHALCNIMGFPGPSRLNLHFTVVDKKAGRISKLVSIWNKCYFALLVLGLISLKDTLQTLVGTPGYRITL
Platelet DG rel = inhibitors of platelet dense granule secretion, primary screen, cell-based, MLPCN, human platelets. hit rate 0.22% among 300,000. human platelet-rich plasma, SFLLRN dense granule ATP release, luminescence. inhibition, %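 (compounds screened at 7.5 µM in platelet-rich plasma)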;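 active = mean replicate score, as percent of positive control, at or above 50; inconclusive = mean below 50 but at least one replicate at or above 50; inactive = mean and every replicate below 50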
Runt-CBFb FRET = inhibitors of RUNX1 Runt–CBFb binding, primary screen, biochemical, FRET, Cerulean-Runt, Venus-CBFb, uHTS | AID 1496, 2009 | Cerulean-Runt/Venus-CBFb FRET ratio 530/480, 1 h | inhibition, % at 20 µM | hit rate 0.46% among 220,000 | Runt-related transcription factor 1 (Homo sapiens) + Core-binding factor subunit beta …;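 active = inhibition over about 50% at 20 µM in the single-dose screen, limit read from the data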;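 note: 0% = DMSO wells and 100% = excess unlabeled CBFb competitor control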
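Assay system: Cerulean-Runt domain / Medium: Tris 50 mM pH 7.5, KCl, K2SO4, 0.01% BSA / Timing: protein complex preformed 1 h, compound exposure 1 h, room temperature, dark / Measured by: FRET, excitation 422 nm, emission at 530 and 480 nm / Evaluation: loss of energy transfer signal / Control set: 5 µM unlabeled CBFb as full-inhibition high control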
RanGTP-Impb inh = inhibitors of RanGTP-importin-beta interaction, primary screen, biochemical, FRET, CFP-Ran, YFP-importin-beta, homogeneous; inhibition, % (no concentration beside the values); cell-free CFP-Ran/YFP-importin-beta FRET ratio; AID 2216, 2009; Ran GTPase (GTP-bound) - importin-beta complex; hit rate 1.1% among 300,000;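 active = more than half of the replicate wells show a fall in the fluorescence ratio signal beyond about 16%, limit read from the data, passing the limit was not always enough; inconclusive = exactly half of the replicate wells pass the set limit; inactive = fewer than half of replicates pass the limit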;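 note: 0% = DMSO wells and 100% = Ran loaded with GDP instead of GTP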
Runt-SMMHC FRET = inhibitors of RUNX1 Runt–CBFb-SMMHC binding, primary screen, biochemical, FRET, Cerulean-Runt, Venus-CBFb-SMMHC, uHTS | Cerulean-Runt/Venus-CBFb-SMMHC FRET ratio 530/480, 1 h | Runt-related transcription factor 1 (Homo sapiens) + Core-binding factor subunit beta … | inhibition, % at 20 µM | hit rate 0.74% among 220,000 | AID 1434, 2008;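 active = mean inhibition across duplicate retests at 20 µM reaching about 50%, limit read from the data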;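 note: 0% = DMSO wells and 100% = wells with excess untagged CBFb-SMMHC; inhibitors lower the FRET ratio by blocking Runt binding to CBFb-SMMHC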
An asterisk follows results filed as active; i = inactive; ? = inconclusive; . = not tested or not shown; + = active, no number. Sampled rows, rich in hits. Any-hit rate of the full collection: about 1.8%.

SMILES	Rce1 inhib	Platelet DG rel	Runt-CBFb FRET	RanGTP-Impb inh	Runt-SMMHC FRET
Cc1cc(C)n(-c2nc3ccccc3c(=O)n2OCC(=O)N(C)C)n1	+	15	0	9	7
CC(=O)Nc1ccc(S(=O)(=O)Nc2nc3nc(-c4ccccc4)cc(-c4ccccc4)n3n2)cc1	i	-6	.	?	.
O=C(COc1cccc2ccccc12)N1c2ccccc2CCc2ccccc21	i	2	-4	0	-2
Fc1cccc(-c2cc3nc(-c4ccccc4)cc(N4CCC5(CC4)OCCO5)n3n2)c1	+	4	3	7	34
COc1ccc(CN(Cc2ccc(OC)cc2)S(=O)(=O)c2ccc(-n3cnnn3)c(C)c2)cc1	i	-2	-2	27*	-1
CC1CCCC(NC(=O)COC(=O)CCC2CCCC2)C1C (stereo not given)	i	-8	1	-3	2
O=c1[nH]c2c(=O)[nH]cnc2nc1-c1ccccc1	i	-33	.	47*	.
CCn1nnc(-c2ccc(N)cc2)n1	i	4	-2	2	-2
CCCNC(=O)c1c(N)n(-c2cccc(OC)c2)c2nc3ccccc3nc12	i	11	62*	80*	-20
O=[N+]([O-])c1cc([N+](=O)[O-])c2oc(-c3ccccc3)c(Br)c2c1O	i	2	.	-7	.
NNc1nc2c(-c3ccc(Cl)cc3)nnn2c2ccccc12	i	4	5	-5	0
O=C(Nc1cccc2ccccc12)c1cc2c(cc1Br)OCO2	i	1	0	-3	0
CCOC(=O)[C@@H]1[C@H]2COc3ccc(Br)cc3[C@@H]2N2C(=O)N(c3cccc(Cl)c3)C(=O)[C@]12C	+	-1	.	-1	.
Cc1cccc(C)c1OCC(=O)N/N=C/c1cccnc1	i	-6	.	-3	.
CCc1cc(=O)oc2c(CN3CCCC3)c(O)c(Cl)cc12	?	9	99*	?	146*
COc1ccc(C)c2sc(NC(=O)C3=COCCO3)nc12	+	-2	2	-4	2
Cc1ccc(/C=N/NC(=O)c2nnn(-c3nonc3N)c2CSc2ccccc2)cc1	i	3	1	5	3
CCOC(=O)N1CCC(NC(=O)c2ccc3c(c2)N(Cc2ccccc2)CCS3)CC1	i	-5	1	2	-1
COc1ccccc1N1CCN(CC(O)COc2c(OC)cccc2OC)CC1 (stereo not given)	i	7	-1	24*	1
COc1ccccc1N1CCN(/N=C/c2cccc(O)c2)CC1	i	-8	.	2	.
CC(=O)Nc1ccc(C(=O)OCCc2ccccc2)cc1	.	4	.	2	.
Cc1cccn2c(=O)c(C=C(C#N)C#N)c(N3CCN(c4ccccc4)CC3)nc12	i	6	.	25*	.
Nc1cccc(Cl)c1N1CCOCC1	i	-3	-1	3	-2
CCN(CC(=O)Nc1c(F)cccc1F)C(=O)c1ccc(COc2ccccc2)cc1	i	-1	.	-1	.
O=C(Nc1nc2c(s1)CN(Cc1ccccc1)CC2)c1cccc(S(=O)(=O)N2CCc3ccccc32)c1	i	-3	-6	140*	-3
SMILES	Rce1 inhib	Platelet DG rel	Runt-CBFb FRET	RanGTP-Impb inh	Runt-SMMHC FRET
O=C(Nc1nnc(C2CC2)s1)C1Cc2ccccc2CN1S(=O)(=O)c1ccccc1F (stereo not given)	i	9	0	-5	-3
NC(=O)c1cc2ccc(O)cc2oc1=Nc1ccccc1	i	-8	12	176*	65*
COC(=O)c1ccc(C)c(NS(=O)(=O)c2ccc(NC(C)=O)cc2)c1	i	-1	1	-2	3
C=CCOc1cccc(/C=N/NC(=O)CC(=O)NC2CCCCC2)c1	.	-1	.	-2	.
COc1cccc(N2CC(=O)N(NC(=O)c3sc4nc(C)cc(C)c4c3N)CC2=O)c1	i	-2	4	16*	2
CCc1ccc2nc3sc(C(=O)O)cc3cc2c1	i	1	-2	-6	-1
CN(CCC#N)c1ccc(/C=C(\C#N)c2ccccn2)cc1	i	32	4	-27	79*
Nc1c(C(=O)NCCN2CCOCC2)c2nc3ccccc3nc2n1-c1cccc(F)c1	+	8	71*	78*	61*
CC(C)c1ccc(N=C2N=C(N)c3ccccc32)cc1	i	-3	-2	0	0
O=C(NCc1ccco1)C1(c2ccc(Br)cc2)CCCC1	i	-12	0	1	131
Nc1nc(Cl)nc2c1ncn2[C@@H]1O[C@H](CO)[C@@H](O)[C@H]1O	i	89*	0	2	-2
Cc1c(CC(=O)O)c(=O)oc2c(C)c3occ(-c4ccccc4)c3cc12	i	2	.	19*	.
CC(=O)N1CCc2c(sc(NC(=O)CS(=O)(=O)c3ccc(F)cc3)c2C(N)=O)C1	i	-5	.	21*	.
Cc1cccn2c(=O)c(/C=C(\C#N)C(N)=O)c(N3CCN(Cc4ccc5c(c4)OCO5)CC3)nc12	i	5	122*	8	.
O=C(CCS(=O)(=O)c1cc2c(cc1Cl)NC(=O)CO2)NCc1ccccc1	i	17	.	-2	.
CC(=O)c1c(N2CCCCC2)nc(=S)n(Cc2ccccc2)c1C	i	3	-5	4	-6
Cc1ccc(S(=O)(=O)c2cc3ccc(O)cc3oc2=O)cc1C	i	0	.	132*	.
C=CCN1C(=O)/C(=C2/Sc3ccc(OC)cc3N2CC)SC1=S	i	-8	.	?	.
CCCc1cc(C(=O)NC2CCCC2)no1	i	85*	1	0	1
Cc1ccc2nc3c(cc(C#N)c(=N)n3CC3CCCO3)c(=O)n2c1 (stereo not given)	.	.	11	.	42
CN(C)S(=O)(=O)c1cccc(NC(=S)N/N=C/c2cccc(O)c2)c1	i	2	3	-2	2
CN=Cc1sc2ccccc2c1O	i	7	28	13	54
CCN(CC)C1=CC2=CC(=C(C#N)C#N)CCC2CC1 (stereo not given)	i	-1	4	.	83*
Cc1c(C(=O)O)cccc1-n1c(C)cc(C=O)c1C	i	9	14	7	92*
COc1ccccc1C(=O)N/C(=C/c1ccc(Br)cc1)C(=O)N1CCCC1	i	-2	1	5	-7
Cn1c(/C(C#N)=C/c2ccc(O)cc2)nc2ccccc21	i	8	13	28*	-3

Compound activity: PubChem, several laboratories
